Measurements reported in publication PMC3993885 (Journal of Natural Products, 2014).

Tests used:
[1] = system: TNF-α-induced NF-κB activity; type: cell-based, human; settings: at 50 μM; TNF-α 2 ng/mL, 6 h
[2] = system: HEK293 cell line; assay: Cytotoxicity / survival in HEK293 cells, same conditions as the NF-κB assay; type: cell-based, human
[3] = Chemical stability of 2 monitored by 1H and 13C NMR; type: physicochemical; settings: in DMSO-d6 at room temperature (20 °C), after a month
Procedure, shortened: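 1D 1H and 13C spectra were recorded at 400 MHz or 500 MHz. Conversion was judged from a second set of NMR signals assigned to the C-8′ dehydration product.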

[4] = system: dicotyledons; settings: cited from earlier work
[5] = system: Xanthomonas oryzae; settings: cited from earlier work

| Compound | NF-κB % inhibition [1] [%] | NF-κB % survival ([2]; % survival at a concentration of 50 μM) [%] | IC50 ([2]; read-out: HEK293 cell line cytotoxicity IC50, same conditions as the NF-κB assay) [µM] | conversion of 2 to 2a (dehydration at C-8′) [3] [%] | herbicidal activity [4] | toxicity toward dicotyledons [4] | growth inhibition of Xanthomonas oryzae [5] |
| --- | --- | --- | --- | --- | --- | --- | --- |
| 9′-deoxy-8′,8′-dihydroxyherbicidin B [Compound 2] | 96.2 ± 4.9 | 45.1 ± 5.7 | 13.7 ± 3.3 | ~70 |  |  |  |
| C/C=C(\CO)C(=O)O[C@H]1[C@H](O)[C@@H](C(=O)OC)O[C@@H]2C[C@H]3O[C@@H](n4cnc5c(N)ncnc54)[C@H](OC)[C@H]3O[C@]21O [Compound 4, Herbicidin A] |  |  |  |  | herbicidal | selectively toxic | significantly inhibited the growth |
| COC(=O)[C@H]1O[C@@H]2C[C@H]3O[C@@H](n4cnc5c(N)ncnc54)[C@H](OC)[C@H]3O[C@@]2(O)[C@@H](O)[C@@H]1O [Compound 5, Herbicidin B] |  |  |  |  | herbicidal | selectively toxic | significantly inhibited the growth |
| aureonucleomycin [Compound 9] |  |  |  |  | herbicidal | selectively toxic | significantly inhibited the growth |
